In ChEMBL document CHEMBL1687720 (Antimicrob Agents Chemother, 2009):
Calls of active or inactive are those of the source. No cut-off for these calls is given here.

Key:
A549 [1] = assay: Effect on thioredoxin reductase expression in human A549 cells assessed as transcript level at 5 nM after 24 hrs by RT-qPCR analysis relative to untreated control; assay type: functional; details: in the assay text read “5 µM” for “5 nM”
Procedure, shortened: (§1)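 A549 cells are seeded at 2.5 × 10^5 per 25-cm2 well. At 40–45% confluence they are treated for 24 h with 166 or 662 μM, 158 or 315 μM, or 5 or 24 μM compound; controls receive <5% DMSO. Total RNA is DNase-treated and qRT-PCR is run in quadruplicate. Values are normalized to GAPDH and given as % of untreated control.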

A549 [2] = assay: Effect on glutathione peroxidase expression in human A549 cells assessed as transcript level at 5 µM after 24 hrs by RT-qPCR analysis relative to untreated control
Plasmodium falciparum [3] = assay: Downregulation of thioredoxin peroxidase mRNA level in Plasmodium falciparum 3D7 trophozoites at 126 nM after 18 hrs by RT-qPCR analysis relative to untreated control; assay type: functional
Procedure, shortened: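 P. falciparum 3D7 trophozoites are exposed to 126 nM compound for 12, 15 or 18 h, then harvested by saponin lysis at 37°C. RNA is extracted and reverse-transcribed, and transcripts are quantified by real-time PCR in quadruplicate. Analysis uses ΔΔCT with 18S rRNA as reference (LDH also checked), expressed as % of untreated control.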

Thioredoxin reductase [4] = target: T1, Thioredoxin reductase (Homo sapiens, UniProt Q16881+Q9NNW7+Q86VQ6); assay: Inhibition of thioredoxin reductase in human A549 cells assessed as enzyme activity at 24 µM after 24 hrs by DTNB assay relative to untreated control; set-up: scale not given: the % may be the effect or the level left
A549 [5] = assay: Effect on glutathione peroxidase expression in human A549 cells assessed as transcript level at 24 nM after 24 hrs by RT-qPCR analysis relative to untreated control; assay type: functional; details: in the assay text read “24 µM” for “24 nM”; procedure, shortened: as §1
Plasmodium falciparum [6] = assay: Upregulation of glutathione synthetase mRNA level in Plasmodium falciparum 3D7 trophozoites at 126 nM after 15 hrs by RT-qPCR analysis relative to untreated control; assay type: functional
Procedure, shortened: (§2)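 Synchronized 3D7 trophozoites in RPMI/Albumax culture at 37°C under 3% O2, 3% CO2 were exposed 12, 15 or 18 h, then harvested by 0.02% saponin lysis. RNA was reverse-transcribed and analyzed by real-time PCR in quadruplicate. Quantification used ΔΔCT with 18S rRNA reference (LDH also checked), expressed as % of untreated control.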

Plasmodium falciparum [7] = assay: Upregulation of thioredoxin reductase mRNA level in Plasmodium falciparum 3D7 trophozoites at 126 nM after 12 hrs by RT-qPCR analysis relative to untreated control; assay type: functional, organism-based; procedure, shortened: as §2
A549 [8] = assay: Effect on glutathione S-transferase expression in human A549 cells assessed as transcript level at 5 nM after 24 hrs by RT-qPCR analysis relative to untreated control; assay type: functional; details: in the assay text read “5 µM” for “5 nM”; procedure, shortened: as §1
Plasmodium falciparum [9] = assay: Antiplasmodial activity against chloroquine-sensitive Plasmodium falciparum 3D7 assessed as inhibition of trophozoite stage parasite growth at 526 nM after 24 hrs by [3H]hypoxanthine incorporation assay; assay type: functional; details: 3D7, read-out: GI
Procedure, shortened: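 P. falciparum 3D7 is synchronized with sorbitol. […] Cells are washed four times, then labelled with [3H]hypoxanthine for 24 h. Growth is given as % of untreated control for each stage, in triplicate.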

A549 [10] = assay: Effect on glutathione S-transferase expression in human A549 cells assessed as transcript level at 662 nM after 24 hrs by RT-qPCR analysis relative to untreated control; assay type: functional; details: in the assay text read “662 µM” for “662 nM”; procedure, shortened: as §1
A549 [11] = assay: Inhibition of glutathione peroxidase in human A549 cells assessed as enzyme activity at 662 µM after 24 hrs relative to untreated control; set-up: scale not given: the % may be the effect or the level left
Plasmodium falciparum [12] = assay: Antiplasmodial activity against chloroquine-resistant Plasmodium falciparum K1 in presence of mefloquine; assay type: functional
[13] = target: T2, Glutathione reductase, mitochondrial (Homo sapiens) (UniProt P00390); assay: Inhibition of glutathione reductase in human A549 cells assessed as enzyme activity at 166 µM after 24 hrs relative to untreated control; set-up: scale not given: the % may be the effect or the level left
T2 sequence (whole entry): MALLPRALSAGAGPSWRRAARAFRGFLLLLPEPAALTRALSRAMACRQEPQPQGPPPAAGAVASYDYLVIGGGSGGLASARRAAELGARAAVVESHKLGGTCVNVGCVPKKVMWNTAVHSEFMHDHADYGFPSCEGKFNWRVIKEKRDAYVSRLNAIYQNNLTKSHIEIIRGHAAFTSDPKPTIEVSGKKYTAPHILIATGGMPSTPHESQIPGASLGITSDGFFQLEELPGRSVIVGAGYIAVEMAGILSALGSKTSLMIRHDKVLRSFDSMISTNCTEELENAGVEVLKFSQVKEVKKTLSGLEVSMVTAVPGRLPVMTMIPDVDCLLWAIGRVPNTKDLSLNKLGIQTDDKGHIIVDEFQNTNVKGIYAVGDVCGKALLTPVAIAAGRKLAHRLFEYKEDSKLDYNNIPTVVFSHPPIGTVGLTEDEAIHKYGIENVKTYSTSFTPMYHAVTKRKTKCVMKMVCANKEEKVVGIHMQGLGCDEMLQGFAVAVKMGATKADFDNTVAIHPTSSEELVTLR

Plasmodium falciparum [14] = assay: Antiplasmodial activity against chloroquine-resistant Plasmodium falciparum K1 in presence of pyrimethamine; assay type: functional
Plasmodium falciparum [15] = assay: Antiplasmodial activity against chloroquine-resistant Plasmodium falciparum K1 in presence of methylene blue; assay type: functional
A549 [16] = assay: Inhibition of glutathione peroxidase in human A549 cells assessed as enzyme activity at 166 µM after 24 hrs relative to untreated control; set-up: scale not given: the % may be the effect or the level left
A549 [17] = assay: Effect on thioredoxin reductase expression in human A549 cells assessed as transcript level at 315 nM after 24 hrs by RT-qPCR analysis relative to untreated control; assay type: functional; details: in the assay text read “315 µM” for “315 nM”; procedure, shortened: as §1
A549 [18] = assay: Effect on glutathione S-transferase expression in human A549 cells assessed as transcript level at 158 nM after 24 hrs by RT-qPCR analysis relative to untreated control; assay type: functional; details: in the assay text read “158 µM” for “158 nM”; procedure, shortened: as §1
Thioredoxin reductase [19] = target: T1, Thioredoxin reductase; assay: Inhibition of thioredoxin reductase in human A549 cells assessed as enzyme activity at 315 µM after 24 hrs by DTNB assay relative to untreated control; set-up: scale not given: the % may be the effect or the level left
A549 [20] = assay: Effect on glutathione reductase expression in human A549 cells assessed as transcript level at 315 nM after 24 hrs by RT-qPCR analysis relative to untreated control; assay type: functional; details: in the assay text read “315 µM” for “315 nM”; procedure, shortened: as §1
A549 [21] = assay: Inhibition of glutathione peroxidase in human A549 cells assessed as enzyme activity at 315 µM after 24 hrs relative to untreated control; set-up: scale not given: the % may be the effect or the level left

## O=c1oc2c(O)c(O)c(O)c3c(=O)oc4c(O)c(O)c(O)c1c4c23 [CORULEOELLAGIC ACID]
A549 [1]
  Activity: 76%
A549 [2]
  Activity: 51%
Plasmodium falciparum [3]
  Activity: 19%
Thioredoxin reductase [4]
  Activity: 45%
A549 [5]
  Activity: 71%
Plasmodium falciparum [6]
  Activity: 128%
Plasmodium falciparum [7]
  Activity: inactive
A549 [8]
  Activity: 68%
Plasmodium falciparum [9]
  inhibition of growth at 0.526 µM: > 95%

## O=c1oc2c(O)c(O)cc3c(=O)oc4c(O)c(O)cc1c4c23 [ELLAGIC ACID]
A549 [10]
  Activity: 131%
A549 [11]
  Activity: 125%
Plasmodium falciparum [12]
  FIC50: 1
[13]
  Activity: 87%
Plasmodium falciparum [14]
  FIC50: 1
Plasmodium falciparum [15]
  FIC50: 1
A549 [16]
  Activity: 86%

## O=c1oc2c(O)c(O)c(O)c3c(=O)oc4c(O)c(O)cc1c4c23 [FLAVELLAGIC ACID]
A549 [17]
  Activity: 61%
A549 [18]
  Activity: 115%
Thioredoxin reductase [19]
  Activity: 115%
A549 [20]
  Activity: 70%
A549 [21]
  Activity: 112%
